Measured values pooled from the literature.
≈ marks a conversion by molar mass, not a printed value.
Organism: Staphylococcus aureus

The MIC80 of `CC(C)c1ccc(O)c(=O)cc1` is reported as 66.7 µM (≈ 11 µg/mL) (microbial growth, broth dilution; ATCC29213).
With `CN[C@H](CC(C)C)C(=O)N[C@H]1C(=O)N[C@@H](CC(N)=O)C(=O)N[C@H]2C(=O)N[C@H]3C(=O)N[C@H](C(=O)N[C@H](C(=O)O)c4cc(O)cc(O)c4-c4cc3ccc4O)[C@H](O)c3ccc(c(Cl)c3)Oc3cc2cc(c3O[C@@H]2O[C@H](CO)[C@@H](O)[C@H](O)[C@H]2O[C@H]2C[C@](C)(N)[C@H](O)[C@H](C)O2)Oc2ccc(cc2Cl)[C@H]1O` the inhibition zone was 20 mm (microbial growth, disc diffusion; ATCC29213; 125 µg/disc, 24 h).
The MIC of `COc1ccc(S(=O)(=O)N(C(C)=O)c2ccccc2/C=C/c2cc[n+]([O-])cc2)cc1` is reported as over 30 µM (microbial growth; NCTC8325).
For `CC(C)c1nn(-c2nc3ccc(Cl)cc3s2)c2c1C(=O)c1ccccc1-2`, the inhibition zone was 11 mm (microbial growth, well diffusion; NCIM5021; 500 µg/mL).
`CCCCCCCCCCCCCC(O)CC(O)CO` (stereo not drawn) gave an IC50 of 8.26 µg/mL (≈ 28.6 µM) (microbial growth, broth dilution; ATCC33591 MRSA; drug-resistant strain).
For `Cc1nn(-c2nc3ccccc3s2)c2c1C(=O)c1ccccc1-2`, the inhibition zone was 9 mm (microbial growth, well diffusion; NCIM5021; 125 µg/mL).
`O=C(O)CN1C(=O)/C(=C/c2ccc(-c3ccc(N(c4ccccc4)c4ccccc4)cc3)c3ccccc23)SC1=S` gave an MBC of over 1000 µg/mL (microbial killing, broth dilution; ATCC25923).
For `CC(C)c1cccc(=O)c(O)c1`, the MIC80 was 66.7 µM (≈ 11 µg/mL) (microbial growth, broth dilution; ATCC29213).
The inhibition zone of `Cc1nn(-c2nc3ccc(Cl)cc3s2)c2c1C(=O)c1ccccc1-2` is reported as 10 mm (microbial growth, well diffusion; NCIM5021; 250 µg/mL).
For `O=C(O)CN1C(=O)/C(=C/c2ccc(-c3ccc(N(c4ccccc4)c4ccccc4)cc3)cc2)SC1=S`, the MBC was 7.8 µg/mL (microbial killing, broth dilution; ATCC6538).
`CCN1CCN(Cc2ccc(-c3cc4c(N[C@H](C)c5ccccc5)ncnc4[nH]3)cc2)CC1` gave an MIC of over 30 µM (microbial growth; NCTC8325).
`O=C1NC(=S)S/C1=C\c1ccc(-c2ccc(N(c3ccccc3)c3ccccc3)cc2)c2ccccc12` gave an MBC of over 1000 µg/mL (microbial killing, broth dilution; ATCC25923).
`CC(C)Cc1nn(-c2nc3ccc(Cl)cc3s2)c2c1C(=O)c1ccccc1-2` gave an inhibition zone of 10 mm (microbial growth, well diffusion; NCIM5021; 250 µg/mL).
The inhibition zone of `CC1(c2ccccc2O)Nn2c(nc(-c3ccc(Cl)cc3)c(C#N)c2=O)N1C(Cc1c[nH]c2ccccc12)C(=O)O` (stereo not drawn) is reported as 35 mm (microbial growth; ATCC25923; 15 µg/mL, 24 h).
`O=C1NC(=O)[C@@H](c2cn3c4c(cccc24)CCC3)[C@@H]1c1c[nH]c2ccccc12` has an MIC of over 30 µM (microbial growth; NCTC8325).
`O=C(O)CN1C(=O)/C(=C/c2c3ccccc3c(-c3ccc(N(c4ccccc4)c4ccccc4)cc3)c3ccccc23)NC1=S` gave an MBC of over 1000 µg/mL (microbial killing, broth dilution; ATCC43300).
`C#CCCCCCCCCC=CCC(O)CC(O)CO` (stereo not drawn) gave an IC50 of over 200 µg/mL (microbial growth, broth dilution; ATCC33591 MRSA; drug-resistant strain).
`O=C(Cc1ccccc1)Sc1cccccc1=O` has an MIC80 of over 100 µM (microbial growth, broth dilution; ATCC29213).
For `O=C1NC(=S)S/C1=C\c1ccc(-c2ccc(N(c3ccccc3)c3ccccc3)cc2)cc1`, the MBC was 1000 µg/mL (microbial killing, broth dilution; ATCC25923).
For `Cc1ccc2nc(-n3nc(C(C)C)c4c3-c3ccccc3C4=O)sc2c1`, the inhibition zone was 14 mm (microbial growth, well diffusion; NCIM5021; 1000 µg/mL).
`O=S(=O)(c1cccc2cnccc12)N1CCCNCC1` has an MIC of over 30 µM (microbial growth; NCTC8325).
For `CCOC(=O)C1=C(C)N2NC(C)(c3ccccc3O)N(C(Cc3c[nH]c4ccccc34)C(=O)O)C2=NC1c1ccc(Cl)cc1` (stereo not drawn), the inhibition zone was 30 mm (microbial growth; ATCC25923; 15 µg/mL, 24 h).
The MIC of `CCCS(=O)(=O)Nc1ccc(F)c(C(=O)c2c[nH]c3ncc(Cl)cc23)c1F` is reported as over 30 µM (microbial growth; NCTC8325).
With `O=C1NC(=S)S/C1=C\c1c2ccccc2c(-c2ccc(N(c3ccccc3)c3ccccc3)cc2)c2ccccc12` the MBC was over 1000 µg/mL (microbial killing, broth dilution; ATCC43300).
The MIC80 of `O=C(Sc1cccccc1=O)c1ccccc1C(F)(F)F` is reported as 100 µM (≈ 31 µg/mL) (microbial growth, broth dilution; ATCC29213).
The inhibition zone of `COc1ccc2nc(-n3nc(C(C)C)c4c3-c3ccccc3C4=O)sc2c1` is reported as 11 mm (microbial growth, well diffusion; NCIM5021; 1000 µg/mL).
`C#CCCCCCCCCCCCC(O)CC(O)CO` (stereo not drawn) gave an IC50 of 3.26 µg/mL (≈ 11.5 µM) (microbial growth, broth dilution; ATCC29213).
For `Cc1ccc2nc(-n3nc(C)c4c3-c3ccccc3C4=O)sc2c1`, the inhibition zone was 11 mm (microbial growth, well diffusion; NCIM5021; 125 µg/mL).
The MIC of `Cc1cnc(-c2cnc(NCCNc3ccc(C#N)cn3)nc2-c2ccc(Cl)cc2Cl)[nH]1` is reported as over 30 µM (microbial growth; NCTC8325).
The MBC of `O=C(O)CN1C(=O)/C(=C/c2ccc(-c3ccc(N(c4ccccc4)c4ccccc4)cc3)c3ccccc23)NC1=S` is reported as over 1000 µg/mL (microbial killing, broth dilution; ATCC25923).
With `Cc1ccc2nc(-n3nc(CC(C)C)c4c3-c3ccccc3C4=O)sc2c1` the inhibition zone was 11 mm (microbial growth, well diffusion; NCIM5021; 125 µg/mL).
For `COc1c(C)c(OS(=O)(=O)c2ccc3ccccc3c2)c(C)c(O)c1C(=O)/C=C/c1ccccc1`, the MBC was over 5000 µg/mL (microbial killing, broth dilution; ATCC25923).
With `O=C(O)CN1C(=O)/C(=C/c2c3ccccc3c(-c3ccc(N(c4ccccc4)c4ccccc4)cc3)c3ccccc23)SC1=S` the MBC was over 1000 µg/mL (microbial killing, broth dilution; ATCC25923).
For `O=C(Sc1cccccc1=O)c1cccc(C(F)(F)F)c1`, the MIC80 was over 100 µM (microbial growth, broth dilution; ATCC29213).
The MIC of `O=C(Nc1ccc2c(c1)CCC2)Nc1ccc(Cl)c(C(F)(F)F)c1` is reported as over 100 µM (microbial growth; NCTC8325; 24 h).
`CC(=O)NC[C@H]1CN(c2ccc(N3CCOCC3)c(F)c2)C(=O)O1` has an MBC of 16 µM (microbial killing, broth dilution; NRS107).
For `O=C(N[C@H](CO)[C@H](O)c1ccc([N+](=O)[O-])cc1)C(Cl)Cl`, the MIC90 was 62.5 µg/mL (≈ 193 µM) (microbial growth; ATCC700699).
The MIC of `Cc1cc(NC(=O)Nc2ccc3c(c2)OC(F)(F)O3)ccc1Cl` is reported as 0.5 µM (≈ 0.17 µg/mL) (microbial growth; NCTC8325).
`CC1(C)S[C@@H]2[C@H](NC(=O)[C@H](N)c3ccccc3)C(=O)N2[C@H]1C(=O)O` has an inhibition of 100% (microbial growth, agar dilution; ATCC29213; 26.93 µM).
